Columns and labels:
Keratinocyte = experiment: Antiproliferative activity against human keratinocyte assessed as inhibition of [3H]TdR uptake; type: functional, cell-based
Mus musculus = experiment: Calcemic activity in percutaneously dosed mouse relative to control; type: functional
How it was run: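 Mice received a single percutaneous dose of test compound or vehicle, n = 3. Blood ionized Ca (mmol/L) was measured. Activity (%) = (analog Ca − vehicle Ca)/vehicle Ca × 100.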

[1] = Clearance in rat at 1000 ug/kg, iv; type: ADME, organism-based; conditions: in vivo, 1 mg/kg
How it was run: (§1)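 Rats were dosed intravenously at 10 µg/kg or 1000 µg/kg. Total clearance (mL/h/kg) is the mean of 3–4 rats.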

[2] = biological target: T1, Vitamin D3 receptor (Gallus gallus) (UniProt O42392); experiment: Binding affinity to chick VDR
T1 sequence (whole entry): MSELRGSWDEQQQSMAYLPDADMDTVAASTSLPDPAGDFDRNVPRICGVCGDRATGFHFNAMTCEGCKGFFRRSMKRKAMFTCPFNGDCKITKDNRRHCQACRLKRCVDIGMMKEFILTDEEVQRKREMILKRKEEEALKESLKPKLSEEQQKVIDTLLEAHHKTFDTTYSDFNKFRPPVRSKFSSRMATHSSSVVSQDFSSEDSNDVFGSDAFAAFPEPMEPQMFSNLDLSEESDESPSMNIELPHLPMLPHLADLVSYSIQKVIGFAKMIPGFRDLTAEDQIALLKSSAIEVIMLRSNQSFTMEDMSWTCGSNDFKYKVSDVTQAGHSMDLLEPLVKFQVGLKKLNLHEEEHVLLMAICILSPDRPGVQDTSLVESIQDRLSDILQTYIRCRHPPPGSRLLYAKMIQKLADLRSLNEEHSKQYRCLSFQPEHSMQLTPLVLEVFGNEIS
How it was run: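 Receptor affinity is expressed as a percentage relative to calcitriol, set at 100%. Each value is the average of duplicate measurements.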

Homo sapiens = organism: Homo sapiens; experiment: Clearance in human liver S9 fraction; type: ADME
How it was run: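 Compound was incubated with human liver S9 in the presence of NADPH. The elimination rate was taken from the time course of compound concentration in the reaction mixture. Clearance is given as mL/min/mg S9 protein, mean of two experiments.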

[3] = Clearance in rat at 10 ug/kg, iv; type: ADME, organism-based; conditions: in vivo, 0.01 mg/kg; how it was run: as §1

C=C1/C(=C\C=C2/CCC[C@]3(C)C([C@H](C)OCCC(C)(C)O)=CCC23)CC(O)CC1O (single isomer, unassigned)
IC50 (Keratinocyte): 50.4 nM | Blood ionized calcium (Mus musculus): 2.16 mmol/L

C=C1/C(=C\C=C2/CCC[C@]3(C)C([C@H](C)OCC(=O)NCC(F)(F)C(F)(F)F)=CCC23)C[C@@H](O)C[C@@H]1O (some centres not stated)
clearance [1]: 131 mL/min/kg | IC50 (Keratinocyte): 1.9 nM | Activity [2]: 34.4% | Blood ionized calcium (Mus musculus): 1.58 mmol/L | CL (Homo sapiens): 278 µL/min/mg

C=C1/C(=C\C=C2/CCC[C@]3(C)C([C@H](C)OCC(=O)OC(C)(CC)CC)=CCC23)C[C@@H](O)C[C@@H]1O (some centres not stated)
clearance [1]: 94.8 mL/min/kg | IC50 (Keratinocyte): 0.8 nM | Activity [2]: 45.1% | Blood ionized calcium (Mus musculus): 1.57 mmol/L | CL (Homo sapiens): 1421 µL/min/mg

C=C1/C(=C\C=C2/CCC[C@]3(C)[C@@H]([C@H](C)CCCC(C)(C)O)CC[C@@H]23)C[C@@H](O)C[C@@H]1O
Activity [2]: 100%

C=C1/C(=C\C=C2/CCC[C@]3(C)C([C@H](C)OCC(=O)NCC(C)(C)C)=CCC23)C[C@@H](O)C[C@@H]1O (some centres not stated)
IC50 (Keratinocyte): 17.4 nM | Activity [2]: 18% | Blood ionized calcium (Mus musculus): 1.82 mmol/L

C=C1/C(=C\C=C2/CCC[C@]3(C)[C@@H]([C@H](C)OCCC(C)(C)O)CC[C@@H]23)C[C@@H](O)C[C@@H]1O [MAXACALCITOL]
clearance [3]: 20.9 mL/min/kg | IC50 (Keratinocyte): 22.6 nM | Activity [2]: 20% | Blood ionized calcium (Mus musculus): 2.6 mmol/L | CL (Homo sapiens): 7 µL/min/mg

C=C1/C(=C\C=C2/CCC[C@]3(C)C([C@H](C)OCC(=O)NC(C)(C)C)=CCC23)C[C@@H](O)C[C@@H]1O (some centres not stated)
IC50 (Keratinocyte): 4.4 nM | Activity [2]: 22.2% | Blood ionized calcium (Mus musculus): 2.16 mmol/L

C=C1/C(=C\C=C2/CCC[C@]3(C)C([C@H](C)O)=CCC23)C[C@@H](O)C[C@@H]1O (some centres not stated)
IC50 (Keratinocyte): > 1000 nM | Activity [2]: 0.32% | Blood ionized calcium (Mus musculus): 1.4 mmol/L

C=C1/C(=C\C=C2/CCC[C@]3(C)C([C@H](C)OCC(=O)OC(C)(C)C)=CCC23)C[C@@H](O)C[C@@H]1O (some centres not stated)
IC50 (Keratinocyte): 8.9 nM | Activity [2]: 40.1% | Blood ionized calcium (Mus musculus): 1.65 mmol/L

C=C1/C(=C\C=C2/CCC[C@]3(C)C([C@H](C)OCC(=O)O)=CCC23)C[C@@H](O)C[C@@H]1O (some centres not stated)
IC50 (Keratinocyte): > 1000 nM | Activity [2]: 0.04% | Blood ionized calcium (Mus musculus): 1.38 mmol/L

C=C1/C(=C\C=C2/CCC[C@@]3(C)C2CC[C@@H]3[C@H](C)CCC(=O)OC(C)(C)C)C[C@@H](O)C[C@@H]1O (some centres not stated)
IC50 (Keratinocyte): 17 nM | Blood ionized calcium (Mus musculus): 1.77 mmol/L

C=C1/C(=C\C=C2/CCC[C@@]3(C)C2CC[C@@H]3[C@H](C)OCC(=O)OC(C)(C)C)C[C@@H](O)C[C@@H]1O (some centres not stated)
IC50 (Keratinocyte): 88.4 nM | Blood ionized calcium (Mus musculus): 1.49 mmol/L

Source: ChEMBL document CHEMBL1148516, “Design and evaluation of new antipsoriatic antedrug candidates having 16-en-22-oxa-vitamin D3 structures” (Bioorg Med Chem Lett, 2006)
